# Beta cell apopt = beta cell apoptosis inhibition; INS-1E cytokine-induced death, ATP luminescence, 48 h; percent of positive-control rescue, neutral wells zero; protection from apoptosis, % (test concentration not listed); 300,000 compounds, 0.8% hits;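 active = Every replicate reaches about 75%, or at least half do and their mean reaches it too, limit read from the data; inconclusive = At least half of replicates reach the limit but their mean does not; inactive = Under half of replicates reach the limit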;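 note: 0% = cytokine-treated negative control wells and 100% = positive control rescue; higher means more ATP so stronger rescue from cytokine killing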
# CSC inhib = blocks cancer stem cells; cancer stem cell-like cells viability, luminescence; inhibition, % at 7.5 µM; 300,000 compounds, 1.1% hits; in the data active = inhibition above about 75%; inconclusive = no clear call, values can overlap the other calls; tested in HMLE shEcad cells
# T cruzi inh = blocks replication of Trypanosoma cruzi. T. cruzi beta-gal in NIH3T3, luminescence, 90 h. inhibition, % (concentration not given with the values). 300,000 compounds, 1.4% hits. AID 1885;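 active = mean inhibition across valid replicates above about 55%, limit read from the data; inconclusive = mean below that limit but half or more replicates reach it; inactive = mean below it, under half of replicates reach it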;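 note: signal also drops with host cell toxicity which is not excluded here; 0% = plate median of DMSO wells and 100% = zero luminescence signal; higher percent means less beta-gal luminescence so fewer parasites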
#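 Read-out: Parasite load inhibition, % | Test system: Mouse NIH/3T3 fibroblasts infected with β-gal-expressing T. cruzi Tulahuen C4 | Amount: 5,000 cells/well | Medium: DMEM, 2% fetal bovine serum | Signal: GalScreen β-gal luminescence, detergent lysis, 60 min | Timing: 3 h attach, ≥90 h co-culture | Also added: Tulahuen C4 trypomastigotes, 5000/well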
# Calb FLC = affects C. albicans growth with fluconazole | C. albicans CaCi-2 (fluconazole-resistant clinical isolate) + fluconazole, Alamar Blue growth, 48 h | growth inhibition, % (concentration not given with the values) | 300,000 compounds, 0.57% hits | AID 1979;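 active = growth inhibition above about 58% in most replicates, limit read from the data, passing the limit was not always enough; inconclusive = exactly half the replicates above a set limit; inactive = most replicates below a set limit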;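 note: all wells also contain fluconazole at 8 µg/ml as a sub-toxic cotreatment; 0% = median of DMSO wells and 100% = median of geldanamycin control wells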
# Mdm2-MdmX inh = inhibitors of human Mdm2/MdmX interaction; O15151+Q00987; inhibition, % at 8 µM; SaOS-2 split-luciferase Mdm2/MdmX complementation, luminescence; 330,000 compounds, 3% hits;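 active = inhibition of at least 50% at 8 µM in the primary screen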
# Target sequence (O15151 whole entry, looked up): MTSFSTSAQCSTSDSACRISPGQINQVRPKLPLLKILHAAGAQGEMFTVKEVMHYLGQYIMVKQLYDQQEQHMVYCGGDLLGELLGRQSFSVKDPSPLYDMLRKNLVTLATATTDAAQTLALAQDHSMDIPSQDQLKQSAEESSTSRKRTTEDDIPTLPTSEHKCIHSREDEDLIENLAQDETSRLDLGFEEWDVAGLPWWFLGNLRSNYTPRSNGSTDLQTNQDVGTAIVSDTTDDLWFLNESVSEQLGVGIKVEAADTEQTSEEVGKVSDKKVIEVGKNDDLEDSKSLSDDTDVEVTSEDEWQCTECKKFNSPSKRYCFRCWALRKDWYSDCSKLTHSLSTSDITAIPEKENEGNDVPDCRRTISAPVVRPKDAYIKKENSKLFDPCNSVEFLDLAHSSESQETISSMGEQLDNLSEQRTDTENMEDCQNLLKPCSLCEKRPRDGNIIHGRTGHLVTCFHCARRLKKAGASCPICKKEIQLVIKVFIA
# Target sequence (Q00987 whole entry, looked up): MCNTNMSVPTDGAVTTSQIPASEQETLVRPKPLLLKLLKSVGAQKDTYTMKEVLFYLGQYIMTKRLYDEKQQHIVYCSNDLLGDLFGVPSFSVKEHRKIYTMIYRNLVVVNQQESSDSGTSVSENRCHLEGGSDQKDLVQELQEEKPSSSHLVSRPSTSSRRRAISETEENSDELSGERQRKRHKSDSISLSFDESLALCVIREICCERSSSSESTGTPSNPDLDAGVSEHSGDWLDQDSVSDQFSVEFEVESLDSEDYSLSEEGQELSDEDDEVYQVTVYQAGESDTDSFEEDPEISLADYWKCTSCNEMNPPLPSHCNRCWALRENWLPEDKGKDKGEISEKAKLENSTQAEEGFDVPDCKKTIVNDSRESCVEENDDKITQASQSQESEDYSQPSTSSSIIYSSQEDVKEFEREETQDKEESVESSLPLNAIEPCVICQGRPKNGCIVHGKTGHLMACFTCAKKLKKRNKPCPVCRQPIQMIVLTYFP
# SKKanGAS inh = blocks kanamycin growth of S. pyogenes SKKanGAS strain | BacTiter-Glo, 6 h | inhibition, % at 7.5 µM | 300,000 compounds, 1.3% hits;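 active = mean replicate score, as percent of positive control median, at least 50; inconclusive = mean below 50 but one replicate at or above 50; inactive = mean and every replicate below 50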;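 note: strain carries kanamycin resistance gene driven by streptokinase promoter and grows in 40 µg/ml kanamycin; loss of luminescence reflects streptokinase promoter inhibition or plain growth inhibition; 0% = median of DMSO wells and 100% = positive control at its reference dose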
# Active calls of the source: *; ? = inconclusive; . = no result given; + = active, no number. In the library only some 5.7% were active in any assay of this set; here they are far more common.
SMILES,Beta cell apopt,CSC inhib,T cruzi inh,Calb FLC,Mdm2-MdmX inh,SKKanGAS inh
N/C(=N\OC(=O)COc1ccc2ccccc2c1Br)c1ccncc1,1,20,56*,-4,-8,-18
CN(C)C(=O)C(=O)c1cccn1-c1cccc(Cl)c1C#N,4,0,-12,0,-2,-2
COC(=O)c1ccc(C)c(NC(=O)c2c(-c3ccccc3)noc2C)c1,6,-6,10,-5,-2,-8
Cc1ccc(/C=C2\SC(=S)N(CC(=O)Nc3cccnc3)C2=O)cc1,-1,8,-4,-1,18,3
Nc1c(Cl)cc(C2=NCCn3c2c2ccc([N+](=O)[O-])cc2[n+]3[O-])cc1Cl,18,8,29,39,19,68*
COc1ccc2c(c1)sc(N)[n+]2Cc1cc(C)cc2cccnc12,36,60,-45,17,.,-4
COc1cc(NC(=O)C(C)C)ccc1NC(=O)c1cc2ccccc2o1,2,-1,-4,12,-104,-5
COc1ccc(OC)c2sc(N3CCN(C(=O)c4ccc([N+](=O)[O-])s4)CC3)nc12,.,-11,67*,-7,17,2
CCC1=NN(C(=O)COc2ccccc2)C(O)(c2ccc(Br)cc2)C1 (configuration not stated),-6,-7,14,-12,21,5
C/C(=N/NC(=O)c1nnn(-c2nonc2N)c1-c1ccccc1)c1ccncc1,1,-4,-16,6,24,6
CN(C)c1ccc(CNc2ncnc3sccc23)cc1,38,-2,36,85*,-12,5
Oc1c(Cl)cc(Cl)cc1C(C#Cc1ccccc1)N1CCOCC1 (configuration not stated),1,35,6,2,6,90*
COc1ccc(CCN(C)c2ccc(S(=O)(=O)N3CCCC3)cc2[N+](=O)[O-])cc1OC,-7,-6,-11,8,34,-9
CCOc1ccc(NC(=O)c2ccc3c(=O)n(-c4ccc(OC)cc4OC)c(=S)[nH]c3c2)cc1,-2,11,-22,11,2,?
O=C(/C=C/c1cccnc1)c1ccc(NC(=O)c2cccc(Br)c2)cc1,9,-3,38,0,8,-4
CC(C)n1c(=S)[nH]c2scc(-c3cccs3)c2c1=O,1,32,3,47,4,43
Cc1nc(SCc2ccc(Cl)c(Cl)c2)ncc1C(=O)O,3,27,-2,90*,1,12
CCOC(=O)c1ccc(NC(=O)c2c(C)[nH]c(C(=O)OCC)c2C)cc1,13,-6,-10,-6,6,1
O=C(Nc1cccc(N2C(=O)C=CC2=O)c1)c1cccs1,14,11,61*,7,25,6
COc1ccccc1NC(=O)C(=O)NNC(=O)COc1ccc2ccccc2c1,3,.,-4,26,27,67*
O=C(NCc1ccccc1)NC12CC3CC(CC(C3)C1)C2,-1,33,0,-11,28,-3
COc1ccc(C#Cc2ccc3c(=O)c4ccccc4n(C)c3c2)cc1,2,40,27,1,8,76*
CC1CCN(C(=O)Cn2nnc(-c3ccccc3)n2)CC1,-6,-6,-9,-3,-1,-3
COc1ccc(Nc2sc(C(=O)Nc3cccc(Cl)c3)c(N)c2C(=O)Nc2ccccc2OC)cc1,-6,46,8,3,.,33
N#CC(C(=O)OC1CCCCC1)c1nc2ccccc2nc1N1CCCCC1 (configuration not stated),.,.,67*,-8,20,36
SMILES,Beta cell apopt,CSC inhib,T cruzi inh,Calb FLC,Mdm2-MdmX inh,SKKanGAS inh
CCCCCCc1nc2ccccc2c(=O)n1NC(=O)c1c(O)c2c(n(CC(C)C)c1=O)CCCC2,2,9,?,7,46,57*
O=C(NCCC1=CCCCC1)c1ccc2c(c1)N(Cc1ccccc1)C(=O)CS2,4,26,56*,-19,16,14
O=C1N(Cc2cccc(Cl)c2)C[C@@H]2C[C@@H](c3c[nH]c4ccccc34)N3CCC[C@@]123,-6,0,58*,35,9,3
COc1cccc(CC2(CO)CCCN(Cc3ccc(-c4ccco4)cc3)C2)c1 (configuration not stated),-6,-5,58*,-30,-26,-7
COc1ccc(NC(=O)c2ccc(NCCCN3CCOCC3)c([N+](=O)[O-])c2)cc1,-4,-3,-2,2,5,2
CC(C)(C)OC(=O)C[C@@H]1C/C=C\C[C@H](CC(=O)NCCO)C(=O)NC[C@@H](c2ccccc2)OC1=O,-8,-12,.,.,-16,.
Cc1ccc2[nH]c3c(N4CCOCC4)ncnc3c2c1,13,-26,0,14,-45,-1
COc1cccc(-n2c(C)cc(/C=C3/C(=N)N4C(=NC3=O)SN=C4S(C)(=O)=O)c2C)c1,1,10,6,48,-19,69*
O=C(Nc1nc2ccc(Cl)cc2s1)C1CCCO1 (configuration not stated),5,-4,32,7,-104,6
COCCNc1ccc([N+](=O)[O-])cc1C(=O)Nc1cccc(C)n1,3,7,7,-4,28,1
C=CCc1cc(Cl)ccc1OCCNCCN1CCOCC1,1,16,73*,5,31,4
COc1cc(C(=O)Nc2nc(C)cc(C)n2)cc(OC)c1OC,5,9,-4,-2,5,0
Nc1c2c(nc3ccccc13)CSCC2,.,-5,55*,-13,-18,4
CC(=O)c1ccc(NC(=S)Nc2ccc(Br)c(Cl)c2)cc1,-5,.,10,-20,-27,95*
COc1ccc(C2=CC(=O)C[C@H](c3ccc(OC)cc3)C2)cc1,-8,1,.,.,-3,.
Cc1ccccc1OCC(=O)OC(C)C(=O)NC1CCCC1 (configuration not stated),1,-8,.,.,14,.
CC(C)c1nc(CNC(=O)C2CCC(=O)N(CCc3cccc(F)c3)C2)cs1 (configuration not stated),-4,-5,-2,-1,16,6
COC(=O)c1ccc(NC(=O)c2cn(-c3ccccc3)nc2-c2ccncc2)cc1,-2,0,56*,-14,-37,8
CCOC(=O)/C=C/C(=O)Nc1cccc([N+](=O)[O-])c1,-4,108*,35,-10,4,4
O=C(NCc1ccccc1)c1ccc(Cl)cc1,-1,-9,-12,-4,5,-5
CCN(Cc1ccccc1)S(=O)(=O)c1ccc(C(=O)Nc2nnc(-c3ccccc3OC)o2)cc1,11,6,62*,83*,42,94*
COc1ccc(NC2CCCN(C(=O)c3cccc(N4CCNC4=O)c3)C2)cc1 (configuration not stated),-4,-10,-6,-1,7,-5
CCCCN(C)CCNC(=O)c1cc2c(-c3ccccc3F)nn(C)c2s1,97*,12,-8,1,30,5
COC(=O)CSc1nc(N)c2c3c(sc2n1)C(c1ccccc1)SC(c1ccccc1)C3 (configuration not stated),69,+,41,3,35,41
CCOC(=O)C(=Cc1cc(=O)c(OC)co1)C(=O)OCC,.,.,11,94*,.,2

# Compound activity: PubChem BioAssay, several laboratories
